Measurements: ChEMBL document CHEMBL3352788, “Characterization of selective exosite-binding inhibitors of matrix metalloproteinase 13 that prevent articular cartilage degradation in vitro” (J Med Chem, 2014)

How the values were obtained:
Collagenase 3 [1] = target: T1, Collagenase 3 (Homo sapiens, UniProt P45452); experiment: Inhibition of full-length recombinant human MMP-13 assessed as prevention of bovine type-2 collagen degradation at 10 uM after 18 hrs by cartilage explant assay
In short: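 Bovine articular cartilage pieces (~3 mm2) were made nonviable by three freeze–thaw cycles in LN2 and trypsin-digested for 4 h to remove aggrecan. They were then incubated with 100 nM MMP-13 ± compound for 18 h at 37 °C, 5% CO2, in triplicate at a single concentration. Released collagen fragments were measured by C1,2C ELISA and normalized to undigested and MMP-13-digested controls.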

Caspase-3 (Homo sapiens) = target: T2, Caspase-3 (Homo sapiens) (UniProt P42574); experiment: Inhibition of recombinant human caspase 3 using DEVDAA substrate at up to 5 uM after 3 hrs
T2 sequence (whole entry): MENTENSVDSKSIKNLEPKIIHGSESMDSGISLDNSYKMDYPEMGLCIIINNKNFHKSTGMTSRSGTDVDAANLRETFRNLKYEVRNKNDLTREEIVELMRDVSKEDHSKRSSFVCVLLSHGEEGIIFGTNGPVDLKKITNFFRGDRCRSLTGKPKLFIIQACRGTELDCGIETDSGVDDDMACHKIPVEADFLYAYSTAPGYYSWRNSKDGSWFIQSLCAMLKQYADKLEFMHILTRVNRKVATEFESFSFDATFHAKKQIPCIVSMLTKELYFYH
In short: (§1)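 Outsourced microfluidic protease panel. Compound was preincubated with each protease for 30 min at 25 °C, then peptide substrate was added for 3 h at 25 °C and quenched with SDS/EDTA/iodoacetate. Substrate-to-product conversion was measured on LabChip. Compounds were tested singly in a 12-point 3-fold dilution series, top 20 μM (5 μM for two reference compounds).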

[2] = target: T3, Cathepsin K (Homo sapiens) (UniProt P43235); experiment: Inhibition of recombinant human cathepsin K using HHQKLVFFAE substrate at up to 5 uM after 3 hrs; in short: as §1
T3 sequence (whole entry): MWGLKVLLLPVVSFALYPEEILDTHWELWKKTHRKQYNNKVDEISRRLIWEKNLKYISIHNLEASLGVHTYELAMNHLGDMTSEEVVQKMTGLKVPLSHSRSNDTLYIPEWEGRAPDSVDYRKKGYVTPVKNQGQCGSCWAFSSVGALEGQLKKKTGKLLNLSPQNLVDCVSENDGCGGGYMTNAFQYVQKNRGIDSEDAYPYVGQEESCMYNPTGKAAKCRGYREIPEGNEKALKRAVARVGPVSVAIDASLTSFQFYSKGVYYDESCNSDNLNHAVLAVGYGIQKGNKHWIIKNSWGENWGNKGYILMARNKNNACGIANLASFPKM

Caspase-1 (Homo sapiens) = target: T4, Caspase-1 (Homo sapiens) (UniProt P29466); experiment: Inhibition of recombinant human caspase 1 using WEHDGPKR substrate at up to 5 uM after 3 hrs; in short: as §1
T4 sequence (whole entry): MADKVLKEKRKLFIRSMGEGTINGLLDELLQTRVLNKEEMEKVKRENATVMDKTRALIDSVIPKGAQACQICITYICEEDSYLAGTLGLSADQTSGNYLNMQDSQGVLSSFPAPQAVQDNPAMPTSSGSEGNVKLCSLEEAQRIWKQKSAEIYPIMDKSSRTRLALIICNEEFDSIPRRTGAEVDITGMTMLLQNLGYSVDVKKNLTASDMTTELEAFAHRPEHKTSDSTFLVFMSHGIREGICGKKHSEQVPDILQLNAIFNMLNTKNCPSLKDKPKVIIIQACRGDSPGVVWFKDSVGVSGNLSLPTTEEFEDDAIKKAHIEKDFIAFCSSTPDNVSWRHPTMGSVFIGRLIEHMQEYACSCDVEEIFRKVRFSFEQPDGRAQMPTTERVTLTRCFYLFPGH

[3] = target: Prothrombin (Homo sapiens) (UniProt P00734); experiment: Inhibition of recombinant human thrombin using PRTLT substrate at up to 5 uM after 3 hrs
In short: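 In this microfluidic protease panel, enzyme and compound were preincubated 30 min at 25 °C. The peptide substrate was added and the reaction was incubated 3 h at 25 °C, then quenched (SDS, EDTA, iodoacetate). Activity was read as % substrate converted to product. Dose–response was singlicate, 12-point 3-fold dilutions spanning 5 μM to 0.028 nM. IC50 was the concentration leaving 50% activity relative to no-compound control.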

Cytochrome P450 3A4 [4] = target: T5, Cytochrome P450 3A4 (Homo sapiens, UniProt P08684); experiment: Inhibition of CYP3A4 (unknown origin) using testosterone substrate at 20 uM; assay type: ADME
T5 sequence (P08684 whole entry): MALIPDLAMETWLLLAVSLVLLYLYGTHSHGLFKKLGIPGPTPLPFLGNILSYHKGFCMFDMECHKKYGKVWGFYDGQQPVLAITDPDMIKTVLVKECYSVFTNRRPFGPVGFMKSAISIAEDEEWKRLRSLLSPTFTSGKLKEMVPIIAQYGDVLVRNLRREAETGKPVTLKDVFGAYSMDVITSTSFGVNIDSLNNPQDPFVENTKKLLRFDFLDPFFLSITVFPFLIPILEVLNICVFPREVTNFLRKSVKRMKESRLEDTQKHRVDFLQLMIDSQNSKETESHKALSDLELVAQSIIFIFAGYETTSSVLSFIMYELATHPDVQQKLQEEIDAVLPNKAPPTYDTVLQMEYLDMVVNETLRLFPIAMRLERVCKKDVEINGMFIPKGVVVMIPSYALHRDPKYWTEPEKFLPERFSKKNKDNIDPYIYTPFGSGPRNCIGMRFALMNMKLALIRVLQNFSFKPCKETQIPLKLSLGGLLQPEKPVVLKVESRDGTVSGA
In short: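 Human liver microsomes with probe substrate and an NADPH-regenerating system in 0.1 M potassium phosphate pH 7.4 at 37 °C, run in duplicate. Inhibitor at 0–20 μM (0–2.5 μM for one compound), eight concentrations. Reactions were stopped with acetonitrile/formic acid containing isotope-labelled internal standard, and metabolite area ratios were compared with and without inhibitor. IC50 was taken by linear interpolation between bracketing concentrations.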

Caspase-2 (Homo sapiens) = target: T6, Caspase-2 (Homo sapiens) (UniProt P42575); experiment: Inhibition of recombinant human caspase 2 using DEVDAA substrate at up to 5 uM after 3 hrs; in short: as §1
T6 sequence (whole entry): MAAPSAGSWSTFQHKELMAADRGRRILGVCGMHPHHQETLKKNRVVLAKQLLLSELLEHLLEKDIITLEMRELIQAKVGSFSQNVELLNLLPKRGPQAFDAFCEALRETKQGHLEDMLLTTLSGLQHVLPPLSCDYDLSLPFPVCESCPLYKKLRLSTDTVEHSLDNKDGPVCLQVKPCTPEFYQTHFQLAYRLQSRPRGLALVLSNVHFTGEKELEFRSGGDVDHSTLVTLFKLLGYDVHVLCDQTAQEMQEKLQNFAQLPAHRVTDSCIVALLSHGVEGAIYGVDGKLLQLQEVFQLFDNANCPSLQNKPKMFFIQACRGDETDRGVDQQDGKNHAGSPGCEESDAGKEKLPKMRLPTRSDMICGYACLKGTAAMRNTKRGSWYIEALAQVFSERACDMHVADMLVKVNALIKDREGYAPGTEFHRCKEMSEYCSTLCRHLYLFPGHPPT

[5] = target: Beta-secretase 1 (Homo sapiens) (UniProt P56817); experiment: Inhibition of recombinant human BACE1 using SEVNLDAEFRKKRR substrate at up to 5 uM after 3 hrs; in short: as §1
Chain of Beta-secretase 1 (Homo sapiens) (P56817 whole entry): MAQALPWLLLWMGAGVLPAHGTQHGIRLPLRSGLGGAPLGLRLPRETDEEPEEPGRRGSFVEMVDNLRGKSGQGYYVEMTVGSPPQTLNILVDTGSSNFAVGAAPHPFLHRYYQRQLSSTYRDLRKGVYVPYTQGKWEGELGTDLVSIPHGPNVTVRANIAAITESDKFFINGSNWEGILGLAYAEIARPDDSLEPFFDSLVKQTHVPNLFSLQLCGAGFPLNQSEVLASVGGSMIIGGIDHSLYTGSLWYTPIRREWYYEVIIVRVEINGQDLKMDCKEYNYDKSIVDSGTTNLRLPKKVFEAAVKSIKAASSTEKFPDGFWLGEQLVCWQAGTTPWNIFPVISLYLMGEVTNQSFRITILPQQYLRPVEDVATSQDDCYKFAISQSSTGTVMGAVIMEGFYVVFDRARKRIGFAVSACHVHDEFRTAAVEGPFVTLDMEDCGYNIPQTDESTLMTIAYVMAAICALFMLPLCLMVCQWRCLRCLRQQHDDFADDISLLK

[6] = target: Cathepsin D (Homo sapiens) (UniProt P07339); experiment: Inhibition of recombinant human cathepsin D using EVNLDAEFRK substrate at up to 5 uM after 3 hrs; in short: as §1
Chain of Cathepsin D (Homo sapiens) (P07339 65-162 limits assumed): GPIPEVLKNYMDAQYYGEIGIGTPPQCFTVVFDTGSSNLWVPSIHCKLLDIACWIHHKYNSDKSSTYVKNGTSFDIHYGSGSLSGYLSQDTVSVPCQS
Chain of Cathepsin D (Homo sapiens) (P07339 169-412 limits assumed): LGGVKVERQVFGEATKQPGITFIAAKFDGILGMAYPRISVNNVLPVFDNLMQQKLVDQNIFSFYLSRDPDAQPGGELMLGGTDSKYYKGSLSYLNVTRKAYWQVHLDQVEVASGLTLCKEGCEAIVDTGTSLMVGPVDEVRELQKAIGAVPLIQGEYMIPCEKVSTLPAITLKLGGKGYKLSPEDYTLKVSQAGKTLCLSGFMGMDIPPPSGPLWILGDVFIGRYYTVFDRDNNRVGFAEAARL

Collagenase 3 [7] = target: T1, Collagenase 3; experiment: Non-competitive inhibition of full-length recombinant human MMP-13 assessed as fTHP-15 substrate hydrolysis
Cytochrome P450 3A4 [8] = target: T5, Cytochrome P450 3A4; experiment: Inhibition of CYP3A4 (unknown origin) using testosterone substrate; assay type: ADME
In short: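 Reactions stopped with acetonitrile/0.1% formic acid plus labelled internal standard. Metabolite measured by LC-MS area ratio. IC50 by linear interpolation.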

Liver microsome = experiment: Half life in rat liver microsomes by LC-MS/MS analysis; assay type: ADME
In short: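 Compound at 1 μM with 1 mg/mL liver microsomes in 100 mM potassium phosphate pH 7.4 at 37 °C with shaking. Reaction started with 1 mM NADPH (final). Aliquots were taken at 0, 5, 10, 20, 40 and 60 min and quenched in acetonitrile. Parallel incubations without NADPH were run.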

Row | Structure (SMILES) | inhibition (Caspase-3 (Homo sapiens)) [%] | inhibition [2] [%] | inhibition (Caspase-1 (Homo sapiens)) [%] | inhibition [3] [%] | inhibition (Caspase-2 (Homo sapiens)) [%] | inhibition [5] [%] | inhibition [6] [%] | inhibition (Collagenase 3 [1]) [%] | inhibition (INH) (Cytochrome P450 3A4 [4]) [%] | IC50 (Collagenase 3 [7]) [µM] | IC50 (Cytochrome P450 3A4 [8]) [µM] | t1/2 (Liver microsome) [min]
1 | Cc1ccc(CSc2nc(O)c3c(n2)CCC3)cc1 | – | – | – | – | – | – | – | 59 | – | – | – | –
2 | COC(=O)c1ccc(CSc2nc3c(c(=O)[nH]2)CCC3)cc1 | – | – | – | – | – | – | – | 38 | < 50 | 2.8 | > 20 | 1.8
3 | Oc1nc(SCc2ccc(Cl)cc2)nc2c1CCC2 | – | – | – | – | – | – | – | – | – | 3.4 | > 20 | 6.8

More lines, main results first:

Row | inhibition (Caspase-3 (Homo sapiens)) [%] | inhibition [2] [%] | inhibition (Caspase-1 (Homo sapiens)) [%] | inhibition [3] [%] | inhibition (Caspase-2 (Homo sapiens)) [%] | inhibition [5] [%] | inhibition [6] [%] | Structure (SMILES) | inhibition (Collagenase 3 [1]) [%] | inhibition (INH) (Cytochrome P450 3A4 [4]) [%] | IC50 (Collagenase 3 [7]) [µM] | IC50 (Cytochrome P450 3A4 [8]) [µM] | t1/2 (Liver microsome) [min]
4 | < 10 | < 10 | < 10 | < 10 | < 10 | < 10 | < 10 | Cc1cc(CNC(=O)c2cc(C(=O)NCc3ccc(F)c(C)c3)ncn2)ccc1F | – | > 10 | – | – | –
5 | < 10 | > 10 | < 10 | < 10 | < 10 | < 10 | < 10 | Cn1c(=O)n(Cc2ccc(C(=O)O)cc2)c(=O)c2cc(C#CCc3ccccc3)ccc21 | – | – | – | – | –
